# Assay results reported in ChEMBL document CHEMBL1123166, “Design and synthesis of 2-(arylamino)-4(3H)-quinazolinones as novel inhibitors of rat lens aldose reductase” (J Med Chem, 1986).
# Target: Aldo-keto reductase family 1 member B1 (Rattus norvegicus, UniProt P07943)
# Test: Compound was tested for its ability to inhibit crude aldose reductase obtained from rat lens
row,Structure (SMILES),IC50 [µM]
1,Cc1nc2ccccc2c(=O)n1-c1ccc(C(=O)O)cc1,214
2,COc1cc2nc(Nc3ccc(C(=O)O)cc3)[nH]c(=O)c2cc1OC,34
3,O=C(O)c1ccc(Nc2nc3ccccc3c(=O)[nH]2)cc1,50

# Other lines, results leading:
row,IC50 [µM],Structure (SMILES)
1,75,O=c1[nH]c(Nc2ccc(O)cc2)nc2ccccc12
2,57,O=C(O)c1ccc(Nc2nc3ccccc3c(=O)[nH]2)cc1O

# Target: Aldo-keto reductase family 1 member B1 (Rattus norvegicus) (UniProt P07943)
# Test: Compound was tested for its ability to inhibit crude aldose reductase obtained from rat lens at 100 uM concentration
# How it was run: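 Crude enzyme prepared from rat lens. Reaction at pH 6.2 in 0.1 M phosphate buffer with 0.104 mM NADPH and 1.5 mM DL-glyceraldehyde as substrate. NADPH consumption followed at 340 nm against a blank lacking substrate. Percent inhibition from rate versus substrate-only control. IC50 from linear regression of log dose-response using at least three concentrations, three replicates each, for compounds exceeding 50% inhibition at 100 μM.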
row,inhibition [%],Structure (SMILES)
1,17.4,COc1cc2nc(Nc3ccccc3)nc(O)c2cc1OC
2,3.9,Oc1nc(NCc2ccccc2)nc2ccccc12
3,5.9,Oc1nc(Nc2ccccc2)nc2ccccc12
4,42.6,O=S(=O)(O)c1ccc(Nc2nc(O)c3ccccc3n2)cc1
5,22.4,COc1cc2nc(NCc3ccccc3)nc(O)c2cc1OC
